The text below walks through data of ChEMBL document CHEMBL4354828, “Discovery of Taniborbactam (VNRX-5133): A Broad-Spectrum Serine- and Metallo-β-lactamase Inhibitor for Carbapenem-Resistant Bacterial Infections” (J Med Chem, 2020).

In brackets after ≈: the same amount, converted by molar mass. A value given as a limit tells only on which side of the number the result lay.

The subject of assay [1] is Enterobacter cloacae. Description: Inhibition of TEM/CTX-M/SHV/Cephalosporinase in Enterobacter cloacae CH23 assessed as cefepime antibacterial activity at 4 ug/ml after 16 to 20 hrs by CLSI-based microbroth dilution method (Rvb > […] ug/ml).
The subject of assay [2] is Klebsiella pneumoniae ATCC BAA-1705. Description: Inhibition of KPC-2 in Klebsiella pneumoniae ATCC BAA 1705 assessed as meropenem antibacterial activity at 4 ug/ml after 16 to 20 hrs by CLSI-based microbroth dilution method (reference value: […] ug/ml).
Assay [3] is described as follows: Inhibition of bacterial CMY-2 using nitrocefin as substrate preincubated for 15 mins followed by susbtrate addition and measured after 10 mins by spectrophotometric method. The arrangement: species or system Bacteria.
Assay [4] has as its system Escherichia coli. The assay is described as follows: Inhibition of VIM-1/VIM-2/VIM-4/NDM-1 in Escherichia coli assessed as cefepime antibacterial activity at 4 ug/ml after 16 to 20 hrs by CLSI-based microbroth dilution method. Put shortly: (§1)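 Panel of 14 clinical isolates expressing class B VIM- or NDM-type MBLs: E. coli (4), E. cloacae (2), K. pneumoniae (4), P. aeruginosa (1), A. baumannii (3).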

Assay [5] is described as follows: Inhibition of bacterial NDM-1 using cefepime as substrate preincubated for 15 mins followed by susbtrate addition and measured after 10 mins by spectrophotometric method. On the set-up: species or system Bacteria.
Assay [6] relates to Acinetobacter baumannii. Description: Inhibition of VIM-1/VIM-2/VIM-4/NDM-1 in Acinetobacter baumannii assessed as cefepime antibacterial activity at 4 ug/ml after 16 to 20 hrs by CLSI-based microbroth dilution method. Put shortly:
as §1
On the technique in general: In broth dilution the organism is exposed to a series of concentrations in liquid medium.

Assay [7] relates to Escherichia coli. The assay is described as follows: Inhibition of NDM in Escherichia coli CDC-0452 assessed as meropenem antibacterial activity at 4 ug/ml after 16 to 20 hrs by CLSI-based microbroth dilution method (reference value: […] ug/ml).
In assay [8] the test system is Escherichia coli. The assay is described as follows: Inhibition of NDM-1/CMY-6/OXA-1 in Escherichia coli CDC-0055 assessed as meropenem antibacterial activity at 4 ug/ml after 16 to 20 hrs by CLSI-based microbroth dilution method (reference value: […] ug/ml).
In assay [9] the test system is Enterobacter cloacae. Description: Inhibition of VIM-1/VIM-2/VIM-4/NDM-1 in Enterobacter cloacae assessed as cefepime antibacterial activity at 4 ug/ml after 16 to 20 hrs by CLSI-based microbroth dilution method. Put shortly: as §1
The test system of assay [10] is Pseudomonas aeruginosa. Description: Inhibition of VIM in Pseudomonas aeruginosa CDC-0457 assessed as cefepime antibacterial activity at 8 ug/ml after 16 to 20 hrs by CLSI-based microbroth dilution method.
A short description of assay [11]: Inhibition of bacterial CTX-M-15 using cefotaxime as substrate preincubated for 15 mins followed by susbtrate addition and measured after 10 mins by spectrophotometric method. On the set-up: species or system Bacteria.
Assay [12] can be described thus: Inhibition of bacterial OXA-48 using nitrocefin as substrate preincubated for 15 mins followed by susbtrate addition and measured after 10 mins by spectrophotometric method. The arrangement: species or system Bacteria.
Assay [13] concerns Escherichia coli. The assay is described as follows: Inhibition of NDM in Escherichia coli CDC-0452 assessed as piperacillin antibacterial activity at 16 ug/ml after 16 to 20 hrs by CLSI-based microbroth dilution method (Rvb > […] ug/ml).
Assay [14] can be described thus: Inhibition of bacterial IMP-1 using nitrocefin as substrate preincubated for 15 mins followed by susbtrate addition and measured after 10 mins by spectrophotometric method. The arrangement: species or system Bacteria.
For assay [15], the system named is Escherichia coli. The assay is described as follows: Inhibition of TEM/CTX-M/SHV/Cephalosporinase in Escherichia coli EC1552 assessed as cefepime antibacterial activity at 4 ug/ml after 16 to 20 hrs by CLSI-based microbroth dilution method (reference value: […] ug/ml).
The test system of assay [16] is Klebsiella pneumoniae. The assay is described as follows: Inhibition of VIM-1/VIM-2/VIM-4/NDM-1 in Klebsiella pneumoniae assessed as cefepime antibacterial activity at 4 ug/ml after 16 to 20 hrs by CLSI-based microbroth dilution method.
Assay [17] is described as follows: Inhibition of bacterial VIM-2 using nitrocefin as substrate preincubated for 15 mins followed by susbtrate addition and measured after 10 mins by spectrophotometric method. The arrangement: species or system Bacteria. Put shortly:
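Purified β-lactamase inhibition. IC50 values are the average of duplicates unless otherwise indicated.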

The test system of assay [18] is Pseudomonas aeruginosa. The assay is described as follows: Inhibition of KPC-2/PDC-42 in Pseudomonas aeruginosa CDC-0356 assessed as cefepime antibacterial activity at 8 ug/ml after 16 to 20 hrs by CLSI-based microbroth dilution method (Rvb > […] ug/ml).
Assay [19] deals with Pseudomonas aeruginosa. The assay is described as follows: Inhibition of VIM in Pseudomonas aeruginosa CDC-0457 assessed as meropenem antibacterial activity at 4 ug/ml after 16 to 20 hrs by CLSI-based microbroth dilution method.
In assay [20] the test system is Pseudomonas aeruginosa. Description: Inhibition of KPC-2/PDC-42 in Pseudomonas aeruginosa CDC-0356 assessed as piperacillin antibacterial activity at 16 ug/ml after 16 to 20 hrs by CLSI-based microbroth dilution method (Rvb > […] ug/ml).
The subject of assay [21] is Escherichia coli. Description: Inhibition of NDM-1/CMY-6/OXA-1 in Escherichia coli CDC-0055 assessed as cefepime antibacterial activity at 8 ug/ml after 16 to 20 hrs by CLSI-based microbroth dilution method. The gist of the method:
(§2)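 MDR β-lactamase-producing Gram-negative clinical isolates. […] MIC was reported as the inhibitor concentration that restores the partner's antibacterial activity.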

Assay [22] deals with Escherichia coli. The assay is described as follows: Inhibition of NDM-1/CMY-6/OXA-1 in Escherichia coli CDC-0055 assessed as piperacillin antibacterial activity at 16 ug/ml after 16 to 20 hrs by CLSI-based microbroth dilution method. Put shortly:
as §2

In assay [23] the test system is Pseudomonas aeruginosa. The assay is described as follows: Inhibition of VIM-1/VIM-2/VIM-4/NDM-1 in Pseudomonas aeruginosa assessed as cefepime antibacterial activity at 4 ug/ml after 16 to 20 hrs by CLSI-based microbroth dilution method. The gist of the method:
as §1

The subject of assay [24] is Pseudomonas aeruginosa. Description: Inhibition of KPC-2/PDC-42 in Pseudomonas aeruginosa CDC-0356 assessed as meropenem antibacterial activity at 4 ug/ml after 16 to 20 hrs by CLSI-based microbroth dilution method (reference value: […] ug/ml).
The subject of assay [25] is Klebsiella pneumoniae. The assay is described as follows: Inhibition of TEM/CTX-M/SHV in Klebsiella pneumoniae 9032 assessed as cefepime antibacterial activity at 4 ug/ml after 16 to 20 hrs by CLSI-based microbroth dilution method (reference value: […] ug/ml).
Assay [26] is described as follows: Inhibition of bacterial SHV-5 using cefotaxime as substrate preincubated for 15 mins followed by susbtrate addition and measured after 10 mins by spectrophotometric method. The arrangement: species or system Bacteria.
The nature of assay [27]: Inhibition of bacterial KPC-2 using imipenem as substrate preincubated for 15 mins followed by susbtrate addition and measured after 10 mins by spectrophotometric method. On the set-up: species or system Bacteria.
For assay [28], the system named is Enterobacter cloacae. The assay is described as follows: Antibacterial activity against Enterobacter cloacae 144200 expressing p99 AmpC after 16 to 20 hrs by CLSI-based microbroth dilution method. The assay is classed as functional.
Assay [29] deals with Klebsiella pneumoniae. The assay is described as follows: Antibacterial activity against wild type Klebsiella pneumoniae CI 09 after 16 to 20 hrs by CLSI-based microbroth dilution method. The assay is classed as functional.
Assay [30] concerns Escherichia coli. The assay is described as follows: Antibacterial activity against wild type Escherichia coli ATCC 25922 after 16 to 20 hrs by CLSI-based microbroth dilution method. It counts as functional.
For assay [31], the system named is Klebsiella aerogenes. Description: Antibacterial activity against Enterobacter aerogenes 188548 expressing AmpC after 16 to 20 hrs by CLSI-based microbroth dilution method. The assay is classed as functional.
Assay [32] deals with Escherichia coli. Description: Antibacterial activity against Escherichia coli J53 expressing SHV5/ AmpC/TEM-1 after 16 to 20 hrs by CLSI-based microbroth dilution method. The assay is classed as functional.
The subject of assay [33] is Pseudomonas aeruginosa. The assay is described as follows: Antibacterial activity against wild type Pseudomonas aeruginosa 27853 after 16 to 20 hrs by CLSI-based microbroth dilution method. The assay is classed as functional.
Assay [34] concerns Staphylococcus aureus. The assay is described as follows: Antibacterial activity against wild type Staphylococcus aureus ATCC 29213 after 16 to 20 hrs by CLSI-based microbroth dilution method. The assay is classed as functional.
Assay [35] has as its system Staphylococcus aureus. Description: Antibacterial activity against methicillin resistant Staphylococcus aureus 33591 after 16 to 20 hrs by CLSI-based microbroth dilution method. The assay is classed as functional.

For orientation: IC50 means the concentration that inhibits the measured activity by half. Low values mean greater potency, high ones weaker potency.

Take `C[C@]1(Cn2ccnn2)[C@H](C(=O)O)N2C(=O)C[C@H]2S1(=O)=O` [TAZOBACTAM]: the MIC in [1] is more than 16 µg/mL; in [2], 8 µg/mL (≈ 26.6 µM); in assay [7], more than 16 µg/mL; in assay [8] it was more than 16 µg/mL; in assay [10], more than 16 µg/mL; in assay [13] it was more than 16 µg/mL. Further, the MIC in assay [15] is 4 µg/mL (≈ 13.3 µM); in assay [18] it was more than 16 µg/mL; in assay [19], more than 16 µg/mL; in assay [20], more than 16 µg/mL; in assay [21], more than 16 µg/mL; in assay [22], more than 16 µg/mL. Moreover, the MIC is more than 16 µg/mL in assay [24] and 4 µg/mL (≈ 13.3 µM) in assay [25]. Also, the IC50 is 0.41 µM in [3]; more than 100 µM in assay [5]; 0.001 µM in [11]; 0.55 µM in assay [12]; more than 100 µM in assay [14]; more than 100 µM in [17]. The IC50 in assay [26] was 0.015 µM; in assay [27], 1.7 µM. The MIC50 in assay [4], in assay [6], in [9], in assay [16] and in assay [23] was more than 32 µg/mL in each case. In addition, the MIC90 in assay [4], in assay [6], in assay [9], in assay [16] and in assay [23] was more than 32 µg/mL in each case.
Turning to `C[C@@H](O)[C@H]1C(=O)N2C(C(=O)O)=C(S[C@@H]3CN[C@H](C(=O)N(C)C)C3)[C@H](C)[C@H]12` [MEROPENEM], the MIC in [28] is 0.25 µg/mL (≈ 0.652 µM); in assay [29] it was 0.06 µg/mL (≈ 0.156 µM); in assay [30], 0.03 µg/mL (≈ 0.0782 µM); in assay [31] it was 2 µg/mL (≈ 5.22 µM); in [32] it was 0.06 µg/mL (≈ 0.156 µM); in assay [33] it was 1 µg/mL (≈ 2.61 µM). The MIC in assay [34] stood at 0.06 µg/mL (≈ 0.156 µM); in assay [35], 32 µg/mL (≈ 83.4 µM).
